ERa coact pot: enhancers of ERα–SRC-1 coactivator binding, primary screen, biochemical, TR-FRET, ERα LBD, low estradiol | Estrogen receptor (Homo sapiens), P03372 | 1.3% of 86,000 active | coactivator binding (% of control), % at 25.6 µM | TR-FRET ERalpha-LBD/SRC-Cy5 coactivator binding, 2 h; 100 = basal binding, no effect; in the data active = activity above about 200%;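 also: binding measured in presence of low estradiol as agonist stimulus; 0% = peptide alone without receptor and 100% = receptor with peptide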
ERb coact inh: inhibitors of ERβ-SRC1 coactivator interaction, primary screen, biochemical, TR-FRET, ERβ LBD, SRC-1 peptide. TR-FRET ER-beta LBD / SRC1-Cy5 peptide binding; receptor agonist-loaded with 1 µM estradiol. inhibition, % at 25.6 µM. 1.3% of 86,000 active;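 active = compounds whose percent inhibition of the receptor-coactivator binding signal exceeds about 50% in the single-dose screen, limit read from the data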;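 also: 0% = receptor plus peptide wells without compound and 100% = peptide-only wells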
SF1 activator: activators of human SF-1, primary screen, cell-based, CHO-K1, Gal4-SF-1 LBD, luciferase luminescence; Steroidogenic factor 1 (Homo sapiens), Q13285; CHO-K1 Gal4-SF-1 LBD luciferase reporter; % increase over DMSO SF-1-specific signal; activation, % at 10 µM; 1.9% of 65,000 active; AID 522, 2006;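 active = activation above the mean activation of all tested compounds plus 3 SD, cut at about 50% in these data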
Target sequence (Q13285 whole entry, looked up, the tested form may be a part): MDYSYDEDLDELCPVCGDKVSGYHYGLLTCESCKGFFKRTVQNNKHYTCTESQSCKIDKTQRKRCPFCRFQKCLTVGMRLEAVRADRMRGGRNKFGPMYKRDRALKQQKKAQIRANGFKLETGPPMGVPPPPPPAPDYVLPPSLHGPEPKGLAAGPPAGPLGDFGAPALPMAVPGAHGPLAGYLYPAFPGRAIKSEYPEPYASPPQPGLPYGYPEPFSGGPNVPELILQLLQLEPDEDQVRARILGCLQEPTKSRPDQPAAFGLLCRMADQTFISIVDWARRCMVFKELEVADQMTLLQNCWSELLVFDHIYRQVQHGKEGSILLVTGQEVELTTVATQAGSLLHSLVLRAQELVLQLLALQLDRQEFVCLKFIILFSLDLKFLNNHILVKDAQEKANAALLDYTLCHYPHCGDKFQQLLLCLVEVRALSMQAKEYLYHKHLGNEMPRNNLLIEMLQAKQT
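Material: Transient Gal4-SF-1 LBD reporter, CHO-K1 | Input: 4,000 cells/well | Dosing: One dose, 10 µM compound, 1% DMSO | Incubation: 20 h compound treatment, 37 °C | Detection: SteadyLite luciferase luminescence | Evaluation: Percent activation relative to DMSO median and mock-transfected background | Benchmarks: DMSO-treated SF-1-transfected cells as negative, DMSO-treated mock-transfected cells lacking SF-1 as background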
RORa activator: activators of orphan receptor RORA, primary screen, cell-based, luminescence; Nuclear receptor ROR-alpha (Homo sapiens), P35398; CHO-K1 Gal4-RORA LBD luciferase reporter; percent increase over mock-subtracted basal signal; activation, % at 10 µM; 1.5% of 65,000 active; AID 560, 2006;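 active = activation above the mean of all tested compounds plus 3 SD, cut at about 49% in these data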;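 also: 0% = DMSO-treated RORA cells and 100% = added signal equal to DMSO minus mock-transfected cells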
ERa coact inh: ERα–SRC-1 coactivator interaction inhibitors, primary screen, biochemical, TR-FRET, ERα LBD, estradiol-bound | Estrogen receptor (Homo sapiens), P03372 | TR-FRET ER-alpha LBD / SRC-1 peptide | inhibition, % at 25.6 µM | 1.7% of 86,000 active | AID 629, 2007; in the data active = inhibition above about 50%;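 also: 0% = receptor plus peptide control and 100% = peptide only without receptor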
BAP1 block: inhibitors of BAP1 deubiquitinase, primary screen, biochemical, Ub-AMC fluorescence, kinetic; 0.48% of 72,000 active; recombinant BAP1, Ub-AMC hydrolysis fluorescence kinetic; hits give low values; Ubiquitin carboxyl-terminal hydrolase BAP1 (Homo sapiens), Q92560; calls only at 20 µM;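 active = activity remaining at or below 50% of control, provided the compound also passes the data quality filters; inactive = the rest, including low values that fail the filters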;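 also: 100% = DMSO wells rate and 0% = substrate alone blank rate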
* marks the source's active call; other numbers are inactive results; i = inactive; / = no result shown; [ ] = another dose, or the depositor's remark. The list is not random: actives were taken first. Their share in the collection is about 5.1%.

SMILES	ERa coact pot	ERb coact inh	SF1 activator	RORa activator	ERa coact inh	BAP1 block
O=C(Nc1cccc(-c2cn3ccccc3n2)c1)c1cnccn1	96.3	0.6	52.3*	46.4	-1.6	i
CCCn1c2ccc(Br)cc2c2nc3cc(OCC)c(OCC)cc3nc21	/	/	/	/	/	i
Clc1ccc(-n2ncc3c(NCc4cccs4)ncnc32)cc1	134.3	-6.9	73.6*	43.6	-5.1	i
CC1CCN(c2ccc(C(=O)NCCc3ccccc3)cn2)CC1	103.2	2.6	28.4	60.2*	-0.2	i
Cc1ccccc1NC(=O)CSc1nc(N)c(C#N)c(-c2cccs2)c1C#N	319.3*[fluorescence artefact?]	50.6*[fluorescence artefact?]	3.5	-6.3	29.4	i
CN(C(=O)c1cccnc1)c1nnc(-c2cnccn2)s1	105.9	3.6	12.9	17.6	4.4	i
O=C(Nc1nnc(-c2ccco2)s1)C1CC1	94.1	18.1	18.4	27.7	0.1	i
CCC(=O)/C=C1/Sc2ccc(OC)cc2N1CC	113.0	99.4*[fluorescence artefact?]	/	/	-3.1	/
O=C1C(=O)N(Cc2cccnc2)C(c2ccc(Br)cc2)/C1=C(\O)c1ccccc1 (configuration not stated)	/	/	/	/	/	i
CCCc1cc(=O)n2[nH]c(-c3ccc(C)cc3)cc2n1	66.5	5.2	25.7	78.9*	5.1	i
c1ccc(CNc2ncnc3c2cnn3-c2ccccc2)cc1	109.8	-2.9	77.3*	91.0*	-11.6	i
Cc1cccc(/N=C/c2c(O)[nH]c3ccccc23)n1	94.4	7.4	102.7*	85.9*	0.2	i
N=c1c(C(=O)NCc2ccco2)cc2c(=O)n3ccccc3nc2n1CC1CCCO1 (configuration not stated)	67.3	44.1	/	/	37.3	/
COc1ccc(NC(=O)c2ccc(N3C(=O)c4ccc([N+](=O)[O-])cc4C3=O)cc2)cc1	/	/	/	/	/	i
Cc1ccc(C)c(C(=O)Nc2c(C(N)=O)oc3ccccc23)c1	111.2	90.2*[fluorescence artefact?]	0.0	-20.0	-1.4	i
O=C(Cc1ccccc1)Nc1nnc(-c2ccccc2I)s1	/	/	/	/	/	i
COC(=O)C1=C(NC(=O)c2ccc(OC)cc2OC)CCS1	/	/	/	/	/	i
Nc1ccc(NC(=O)c2cccs2)c(Cl)c1	237.5*[fluorescence artefact?]	-7.8	15.3	21.1	-6.0	i
CC(=O)N1CCN(c2ccc(Nc3ncnc4c3oc3ccccc34)cc2)CC1	34.5	60.8*[fluorescence artefact?]	16.6	-14.8	56.2*[fluorescence artefact?]	i
Cc1cc(C(=O)CN2C(=O)NC(Cc3c[nH]c4ccccc34)C2=O)c(C)n1C (configuration not stated)	96.2	94.2*[fluorescence artefact?]	2.3	-15.1	-7.6	i
O=C(NCSc1ccnc(SCNC(=O)c2ccccc2)n1)c1ccccc1	252.2*	10.3	/	/	-6.3	/
CCCCCCn1cnc2c(c1=O)c1nc3ccccc3nc1n2/N=C/c1ccco1	51.3	25.7	-14.9	8.4	21.6	i
CCOC(=O)C1=C(c2ccccc2)N2CCN=C2S1	424.2*[fluorescence artefact?]	-9.8	-3.3	2.3	-10.2	i
O=c1[nH]cnc2nc(N3CCCCC3)[nH]c12	/	/	/	/	/	i
O=C(Nc1cc(NC(=O)C2CCCCC2)cc(-c2nc3ccccc3o2)c1)C1CCCCC1	/	/	/	/	/	i
SMILES	ERa coact pot	ERb coact inh	SF1 activator	RORa activator	ERa coact inh	BAP1 block
Cc1ccc(NC(=O)c2ccccc2-c2nc3ccccc3[nH]2)cc1C	/	/	/	/	/	i
CCCCOc1ccc(C(=O)NCc2n[nH]c(=S)n2-c2cccc(C)c2)cc1	/	/	/	/	/	i
O=C(Nc1nc2cc3c(cc2s1)OCO3)C1=COCCO1	92.6	7.4	-62.2	-68.2	5.9	i
CCCC(=O)Nc1ccc2oc(-c3ccc(OC)c(Br)c3)nc2c1	127.2	-0.7	62.1*	79.6*	9.1	/
COc1ccc(CNC(=O)c2cc(-c3ccco3)on2)cc1	107.8	9.7	-4.6	-12.7	2.1	i
O=C(Nc1nc(-c2ccccc2)cs1)c1cccs1	80.4	-9.4	18.3	56.6*	-14.5	i
COc1ccc(CCN=CC2=C(O)CCCC2=O)cc1OC	119.3	-3.7	-1.9	-4.4	0.2	i
CN(C(=O)c1cnccn1)c1nnc(-c2cnccn2)s1	105.5	3.6	-9.5	6.4	3.3	i
CCN(CC)c1ccc(NC(=O)c2ccc(Br)o2)cc1	96.6	4.1	39.1	102.2*	2.2	i
OC(COc1ccc2ccccc2c1Cl)CN1CCOCC1 (configuration not stated)	99.2	-30.6	54.5*	48.6	-46.7	i
Cc1ccc(-c2csc(NC(=O)c3ccno3)n2)cc1	28.6	75.0*	27.9	60.3*	73.1*	/
FC(F)(F)c1cc(-c2ccc3c(c2)OCO3)nc(NCc2ccco2)n1	102.3	10.4	7.6	-12.7	24.9	/
Cc1c([C@H]2[C@@H](CC#N)C2(C)C)c2ccccc2n1C	73.4	68.6*	2.3	-27.7	63.1*[fluorescence artefact?]	i
CCOC(=O)c1c(-c2ccccc2)csc1NC(=O)CSc1nc2ccccc2o1	/	/	/	/	/	i
O=c1c(-c2cc3ccccc3o2)[n+]([O-])c2ccccc2n1OCc1ccccn1	129.6	2.3	/	/	-14.4	/
CCCCC1CCC(c2nc(-c3ccccn3)no2)CC1 (configuration not stated)	92.8	-2.5	52.4*	4.8	-3.0	i
CCCc1cc(=O)oc2cc(OCc3cccc(Cl)c3)ccc12	/	/	/	/	/	i
COc1ccccc1OCc1csc(NC(=O)c2ccco2)n1	112.4	1.0	66.7*	21.2	1.7	i
CCS(=O)(=O)N1Cc2ccccc2CC1C(=O)N1CCN(c2cccc(C)c2C)CC1 (configuration not stated)	60.5	51.2*	4.6	-15.2	80.1*[fluorescence artefact?]	i
COCc1cc(=O)n2[nH]c(-c3cccc(Br)c3)cc2n1	93.4	9.5	47.7	53.3*	12.2	i
CCC(=O)Nc1nc(-c2ccccc2)ns1	104.2	6.7	/	/	7.4	/
O=C(Nc1cccc2ccccc12)c1cn(-c2ccccc2)nc1-c1cccs1	202.8*[fluorescence artefact?]	-1.8	/	/	10.1	/
COc1ccc(C(=O)Nc2ccc(NC(=O)c3ccc(C(C)(C)C)cc3)cc2)cc1[N+](=O)[O-]	/	/	/	/	/	i
Cc1cc(C)cc(OCc2nnc(SCC(=O)c3ccc(Br)cc3)o2)c1	201.8*	-18.1	10.4	-14.8	-19.5	/
Cc1cccc2sc(NC(=O)c3ccccc3Oc3ccccc3)nc12	/	/	/	/	/	i
COc1ccccc1NC(=O)c1cc(Cl)ccc1NC(=O)c1ccco1	96.4	-10.4	7.2	-14.1	-10.3	i
